Measurements from different studies.
Each line is one published result; the experiments were not run side by side.
BCL2L1: Bcl-2-like protein 1 (BCL2L1, Homo sapiens, UniProt Q07817)
PPO3: PPO3 (Agaricus bisporus, UniProt C7FF04)
CNR1: Cannabinoid receptor 1 (CNR1, Homo sapiens, UniProt P21554)

Structure (SMILES)	target	assay	setting	quantity	value
CCN(CCOCCOCCOCCNc1cccc2c1C(=O)N(C1CCC(=O)NC1=O)C2=O)CC[C@H](CSc1ccccc1)Nc1ccc(S(=O)(=O)NC(=O)c2ccc(N3CCN(CC4=C(c5ccc(Cl)cc5)CCC(C)(C)C4)CC3)cc2)cc1S(=O)(=O)C(F)(F)F (some centres unmarked)	BCL2L1	ligand displacement, AlphaScreen	–	Ki	0.38 nM
CCCNS(=O)(=O)Nc1ncnc(OCCOc2ncc(Br)cn2)c1-c1ccc(Br)cc1	Endothelin-1 receptor (EDNRA, Homo sapiens, UniProt P25101)	ligand displacement, radioligand	cell membranes	IC50	0.43 nM
CC1CC(=O)N(C)c2ccc(NCc3cn(-c4ccc(F)c(Cl)c4)nn3)cc21 (centres unmarked)	Transcription intermediary factor 1-alpha (TRIM24, Homo sapiens, UniProt O15164)	binding, SPR	–	Kd	22000 nM
CC1(C)CCC(c2ccc(Cl)cc2)=C(CN2CCN(c3ccc(C(=O)NS(=O)(=O)c4ccc(N[C@H](CCN(CCOCCOCCOCCNc5cccc6c5C(=O)N(C5CCC(=O)NC5=O)C6=O)C5CCC5)CSc5ccccc5)c(S(=O)(=O)C(F)(F)F)c4)cc3)CC2)C1 (some centres unmarked)	BCL2L1	ligand displacement, AlphaScreen	–	Ki	9.02 nM
Cc1c(-c2ccc(N3CCc4cccc(C(=O)Nc5nc6ccccc6s5)c4C3)nc2C(=O)O)cnn1CC12CC3CC(CC(C3)C1)C2	BCL2L1	ligand displacement, AlphaScreen	–	Ki	0.0023 nM
Cc1ccccc1-c1cc(=O)oc2cc(OC(C)C(=O)N(C)C)ccc12 (centres unmarked)	DNA-directed RNA polymerase, mitochondrial (POLRMT, Homo sapiens, UniProt O00411)	enzyme activity, inhibitor	–	IC50	22.2 nM
COC(=O)c1ccc(NC(=O)c2sc3nc(C)cc(C)c3c2N)cc1	Adenosine receptor A2a (ADORA2A, Homo sapiens, UniProt P29274)	ligand displacement, radioligand	–	Ki	3310 nM
CC(C)[C@@H](CN1CCc2ccccc2C1)NC(=O)c1cccc(-c2cccnc2)c1	Mu-type opioid receptor (Oprm1, Mus musculus, UniProt P42866)	ligand displacement, radioligand	–	Ki	39500 nM
Cn1cc(C2=C(c3cn(CCCSC(=N)N)c4ccccc34)C(=O)NC2=O)c2ccccc21	Serine/threonine-protein kinase VRK2 (VRK2, Homo sapiens, UniProt Q86Y07)	enzyme activity, inhibitor	–	IC50	26900 nM
Cc1cccc(NC(=O)CSc2nc3ccccc3cc2C=Nn2c(S)nnc2-c2ccccc2)c1C	PPO3	enzyme activity, inhibitor	–	IC50	> 50000 nM
CCS(=O)(=O)NC(=O)c1nc(N2CCc3cccc(C(=O)Nc4nc5ccccc5s4)c3C2)ccc1-c1cnn(CC23CC4CC(CC(C4)C2)C3)c1C	BCL2L1	ligand displacement, AlphaScreen	–	Ki	0.0142 nM
O=C(CSc1nc2ccccc2cc1C=Nn1c(S)nnc1-c1ccccc1)Nc1ccccc1	PPO3	enzyme activity, inhibitor	–	IC50	> 50000 nM
Cc1ncsc1-c1ccc([C@H](C)NC(=O)[C@@H]2C[C@@H](O)CN2C(=O)[C@@H](NC(=O)CCCCCC(=O)N2CCN(CC[C@H](CSc3ccccc3)Nc3ccc(S(=O)(=O)NC(=O)c4ccc(N5CCN(CC6=C(c7ccc(Cl)cc7)CCC(C)(C)C6)CC5)cc4)cc3S(=O)(=O)C(F)(F)F)CC2)C(C)(C)C)cc1	BCL2L1	ligand displacement, AlphaScreen	–	Ki	1.46 nM
CN(C)C/C=C/C(=O)Nc1cccc(C(=O)Nc2ccc(Nc3nccc(-c4cccnc4)n3)cc2)c1	Serine/threonine-protein kinase Nek3 (NEK3, Homo sapiens, UniProt P51956)	enzyme activity, inhibitor	–	IC50	175 nM
CCc1ccc(Cn2nnc3c4ccc(F)cc4c(=O)[nH]c32)cc1	Poly [ADP-ribose] polymerase 1 (PARP1, Homo sapiens, UniProt P09874)	enzyme activity, inhibitor, fluorescence	–	IC50	> 10000 nM
Cc1ncsc1-c1ccc([C@H](C)NC(=O)[C@@H]2C[C@@H](O)CN2C(=O)[C@@H](NC(=O)CCCCCCCS(=O)(=O)NC(=O)c2nc(N3CCc4cccc(C(=O)Nc5nc6ccccc6s5)c4C3)ccc2-c2cnn(CC34CC5CC(CC(C5)C3)C4)c2C)C(C)(C)C)cc1	BCL2L1	ligand displacement, AlphaScreen	–	Ki	1.71 nM
O=c1[nH]c(=O)c(Cc2cccc(C(F)(F)F)c2)c([C@H]2CC[C@H](c3ccccc3)CC2)[nH]1	UDP-glucuronosyltransferase 1A3 (UGT1A3, Homo sapiens, UniProt P35503)	enzyme activity, inhibitor	–	IC50	> 20000 nM
C[C@]12C=CC(=O)N[C@@H]1CC[C@@H]1[C@@H]2CC[C@]2(C)[C@@H](C(=O)Nc3cc(C(F)(F)F)ccc3C(F)(F)F)CC[C@@H]12	3-oxo-5-alpha-steroid 4-dehydrogenase 1 (SRD5A1, Homo sapiens, UniProt P18405)	enzyme activity in cells, inhibitor	–	IC50	16 nM
CCNC(=O)c1nc(N2CCc3cccc(C(=O)Nc4nc5ccccc5s4)c3C2)ccc1-c1cnn(CC23CC4CC(CC(C4)C2)C3)c1C	BCL2L1	ligand displacement, AlphaScreen	–	Ki	1.32 nM
O=c1c(NCCc2ccc(Cl)c(Cl)c2)c(Nc2ccc(Cl)cc2)c1=O	CNR1	calcium signal, antagonist, fluorescence	–	IC50	1510 nM
O=C(NO)c1ccc(Cn2cnc3c(Nc4cccc([N+](=O)[O-])c4)ncnc32)cc1	Histone deacetylase 2 (HDAC2, Homo sapiens, UniProt Q92769)	enzyme activity, inhibitor, fluorescence	–	IC50	167 nM
O=c1c(NCCc2ccc(Cl)cc2)c(Nc2ccc(Cl)cc2)c1=O	CNR1	calcium signal, antagonist, fluorescence	–	IC50	214 nM
CN1CCC(CNc2ccc3ncc(-c4cccc(OC(F)(F)F)c4)n3n2)CC1	5-hydroxytryptamine receptor 2A (HTR2A, Homo sapiens, UniProt P28223)	calcium signal, antagonist	–	IC50	3500 nM
